Assay results from paper PMC5858725 (Biochemistry, 2017).
Where two headings read alike, the source gives them in different places.

How the values were obtained:
WT CYP3A4 [1] = test: Stopped flow ligand binding kinetics, WT CYP3A4; design: species or system human; conditions: for Percentage of absorbance change observed during the fast kinetic phase / Percentage of absorbance change observed during the slow kinetic phase: 40 μM ligand
opt-WT CYP3A4 [2] = target: T1, opt-WT CYP3A4 (Homo sapiens, UniProt P08684); test: Stopped flow ligand binding kinetics, opt-WT CYP3A4; conditions: for Percentage of absorbance change observed during the fast kinetic phase / Percentage of absorbance change observed during the slow kinetic phase: 40 μM ligand
Cys-less CYP3A4 [3] = target: T2, Cys-less CYP3A4 (Homo sapiens, UniProt P08684, C239T/C377A/C468S/C58A/C64M/C98A); test: Stopped flow ligand binding kinetics, Cys-less CYP3A4; conditions: for Percentage of absorbance change observed during the fast kinetic phase / Percentage of absorbance change observed during the slow kinetic phase: 40 μM ligand
opt-WT CYP3A4 [4] = target: T1, opt-WT CYP3A4
Cys-less CYP3A4 [5] = target: T2, Cys-less CYP3A4
WT CYP3A4 [6] = conditions: cited from earlier work
Cys-less CYP3A4 [7] = target: T2, Cys-less CYP3A4; test: BFC O-debenzylase activity in reconstituted system with CPR; type: biochemical; conditions: 0.1–0.6 M phosphate pH 7.4, all studied conditions; relative to WT and opt-WT
Procedure, shortened: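 N-terminally truncated (Δ3–22) CYP3A4 carrying C58A/C64M/C98A/C239T/C377A/C468S, co-expressed with GroESL in E. coli C41(DE3). […] Lipid-free reconstitution with rat cytochrome P450 reductase. Substrate 7-benzyloxy(4-trifluoromethyl)coumarin, O-debenzylated to a fluorescent product that is read fluorimetrically.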

CPR = test: Kinetics of CYP3A4 reduction with CPR; type: biochemical, rat; conditions: anaerobic
[8] = 2 μM CYP3A4 mixed with 40 μM ligand, 0.6 M phosphate pH 7.4
[9] = CO-saturated 0.1 M phosphate pH 7.4, 1 μM CYP3A4 and CPR, 30 μM MDZ, 100 μM NADPH

CC(C)C[C@H]1C(=O)N2CCC[C@H]2[C@]2(O)O[C@](NC(=O)[C@@H]3C=C4c5cccc6[nH]c(Br)c(c56)C[C@H]4N(C)C3)(C(C)C)C(=O)N12 [BEC, bromoergocryptine]
Percentage of absorbance change observed during the fast kinetic phase (WT CYP3A4 [1]; 0.1 M phosphate pH 7.4): 52% | Percentage of absorbance change observed during the slow kinetic phase (WT CYP3A4 [1]; 0.1 M phosphate pH 7.4): 48% | Percentage of absorbance change observed during the fast kinetic phase (opt-WT CYP3A4 [2]; 0.1 M phosphate pH 7.4): 49% | Percentage of absorbance change observed during the slow kinetic phase (opt-WT CYP3A4 [2]; 0.1 M phosphate pH 7.4): 51% | Percentage of absorbance change observed during the fast kinetic phase (Cys-less CYP3A4 [3]; 0.1 M phosphate pH 7.4): 54% | Percentage of absorbance change observed during the slow kinetic phase (Cys-less CYP3A4 [3]; 0.1 M phosphate pH 7.4): 46% | affinity lower than WT (from Ks) (opt-WT CYP3A4 [4]): 1.5–2 fold | Kd (opt-WT CYP3A4 [4]; pH 7.4): 770 ± 140 nM | affinity lower than WT (from Ks) (Cys-less CYP3A4 [5]): 1.5–2 fold | Kd (Cys-less CYP3A4 [5]; pH 7.4): 450 ± 60 nM | Kd (WT CYP3A4 [6]; read-out: Equilibrium Titrations, Ks, determined previously): 300 nM

O=c1cc(C(F)(F)F)c2ccc(OCc3ccccc3)cc2o1 [BFC, 7-benzyloxy-(4-trifluoromethyl)coumarin]
BFC oxidation (debenzylation) by Cys-less CYP3A4, faster than WT and opt-WT (Cys-less CYP3A4 [7]): 6–8 fold

Cc1ncc2n1-c1ccc(Cl)cc1C(c1ccccc1F)=NC2 [MDZ, midazolam]
Ligand Binding Kinetics, kfast (WT CYP3A4 [1]; [8]): 3.4 ± 0.3 s⁻¹ | Ligand Binding Kinetics, kslow (WT CYP3A4 [1]; [8]): 0.23 ± 0.04 s⁻¹ | Percentage of absorbance change observed during the fast kinetic phase (WT CYP3A4 [1]; 0.1 M phosphate pH 7.4): 70% | Percentage of absorbance change observed during the slow kinetic phase (WT CYP3A4 [1]; 0.1 M phosphate pH 7.4): 30% | Percentage of absorbance change observed during the fast kinetic phase (WT CYP3A4 [1]; 0.6 M phosphate pH 7.4): 82% | Percentage of absorbance change observed during the slow kinetic phase (WT CYP3A4 [1]; 0.6 M phosphate pH 7.4): 18% | Ligand Binding Kinetics, kfast (opt-WT CYP3A4 [2]; [8]): 0.26 ± 0.03 s⁻¹ | Ligand Binding Kinetics, kslow (opt-WT CYP3A4 [2]; [8]): 0.027 ± 0.004 s⁻¹ | Percentage of absorbance change observed during the fast kinetic phase (opt-WT CYP3A4 [2]; 0.1 M phosphate pH 7.4): 43% | Percentage of absorbance change observed during the slow kinetic phase (opt-WT CYP3A4 [2]; 0.1 M phosphate pH 7.4): 57% | Percentage of absorbance change observed during the fast kinetic phase (opt-WT CYP3A4 [2]; 0.6 M phosphate pH 7.4): 49% | Percentage of absorbance change observed during the slow kinetic phase (opt-WT CYP3A4 [2]; 0.6 M phosphate pH 7.4): 51% | Ligand Binding Kinetics, kfast (Cys-less CYP3A4 [3]; [8]): 0.27 ± 0.02 s⁻¹ | Ligand Binding Kinetics, kslow (Cys-less CYP3A4 [3]; [8]): 0.036 ± 0.003 s⁻¹ | Percentage of absorbance change observed during the fast kinetic phase (Cys-less CYP3A4 [3]; 0.1 M phosphate pH 7.4): 40% | Percentage of absorbance change observed during the slow kinetic phase (Cys-less CYP3A4 [3]; 0.1 M phosphate pH 7.4): 60% | Percentage of absorbance change observed during the fast kinetic phase (Cys-less CYP3A4 [3]; 0.6 M phosphate pH 7.4): 43% | Percentage of absorbance change observed during the slow kinetic phase (Cys-less CYP3A4 [3]; 0.6 M phosphate pH 7.4): 57% | Kd (WT CYP3A4 [6]; read-out: Equilibrium Titrations, Ks, 0.1 M phosphate, determined previously): 4800 nM | Kd (WT CYP3A4 [6]; read-out: Equilibrium Titrations, Ks, 0.6 M phosphate, determined previously): 1800 nM

CC(C)c1nc(CN(C)C(=O)N[C@H](C(=O)N[C@@H](Cc2ccccc2)C[C@H](O)[C@H](Cc2ccccc2)NC(=O)OCc2cncs2)C(C)C)cs1 [RIT, ritonavir]
Percentage of absorbance change observed during the fast kinetic phase (WT CYP3A4 [1]; 0.1 M phosphate pH 7.4): 70% | Percentage of absorbance change observed during the slow kinetic phase (WT CYP3A4 [1]; 0.1 M phosphate pH 7.4): 30%

B1: Cys-less: C58A/C64M/C98A/C239T/C377A/C468S variant of CYP3A4 from codon-optimized synthetic gene (protein, UniProt P08684 2-503, looked up, variant C58A C64M C98A C239T C377A C468S)
Cytochrome P450 3A4: ALIPDLAMETWLLLAVSLVLLYLYGTHSHGLFKKLGIPGPTPLPFLGNILSYHKGFAMFDMEMHKKYGKVWGFYDGQQPVLAITDPDMIKTVLVKEAYSVFTNRRPFGPVGFMKSAISIAEDEEWKRLRSLLSPTFTSGKLKEMVPIIAQYGDVLVRNLRREAETGKPVTLKDVFGAYSMDVITSTSFGVNIDSLNNPQDPFVENTKKLLRFDFLDPFFLSITVFPFLIPILEVLNITVFPREVTNFLRKSVKRMKESRLEDTQKHRVDFLQLMIDSQNSKETESHKALSDLELVAQSIIFIFAGYETTSSVLSFIMYELATHPDVQQKLQEEIDAVLPNKAPPTYDTVLQMEYLDMVVNETLRLFPIAMRLERVAKKDVEINGMFIPKGVVVMIPSYALHRDPKYWTEPEKFLPERFSKKNKDNIDPYIYTPFGSGPRNCIGMRFALMNMKLALIRVLQNFSFKPSKETQIPLKLSLGGLLQPEKPVVLKVESRDGTVSGA
modifications: Δ3–22 truncation
First Electron Transfer from CPR, kfast (CPR; [9]): 1.22 ± 0.03 min⁻¹ | First Electron Transfer from CPR, kslow (CPR; [9]): 0.22 ± 0.02 min⁻¹ | First Electron Transfer from CPR, percentage of absorbance change in the fast phase (CPR; CO-saturated 0.1 M phosphate pH 7.4, 30 μM MDZ): 64%
